Data taken from paper PMC3387282 (ACS medicinal chemistry letters, 2011).
“Also recorded” adds a separate entry of the source.

Key:
Icmt = Icmt (Homo sapiens, UniProt O60725); experiment: Icmt vapor diffusion assay; assay type: biochemical; conditions: for potency relative to 10u: Icmt inhibition; for Icmt inhibition (in words): vapor diffusion assay
Summary of the method: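 Vapor diffusion Icmt methylation assay. Screening at 10 μM inhibitor, with specific activity given as percent of the no-inhibitor AFC control. Test compounds were also run as possible substrates. IC50 was measured in vitro, Ki was calculated from IC50 by the Cheng–Prusoff method, and inhibition mode was set by further biochemical evaluation.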

MEF Icmt^−/− cells = experiment: MTT cell viability in MEF Icmt-/- cells; assay type: cell-based; conditions: for effect on viability in MEF Icmt^−/− cells (in words): MTT; for IC50: read-out: IC50 MEF Icmt^−/−
MEF Icmt^+/+ cells = experiment: MTT cell viability in MEF Icmt+/+ cells; assay type: cell-based
[1] = system: GFP-K-Ras localization in Jurkat T cells (E 6.1); experiment: GFP-K-Ras membrane localization in Jurkat T cells; assay type: cell-based; conditions: 24 h treatment
Summary of the method: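 Jurkat T cells (E 6.1) expressing GFP-KRas treated 24 h with vehicle, test compound at several concentrations, or 25 μM simvastatin as reference. Cells laid on poly-L-lysine-coated coverslips (100 μg/mL) and fixed in 3.7% formaldehyde for 10 min. Fluorescence microscopy scored by eye in random fields of 100 cells as normal plasma membrane, partial, or complete mislocalization.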

Sequence of Icmt (O60725 whole entry, the tested form may be a part): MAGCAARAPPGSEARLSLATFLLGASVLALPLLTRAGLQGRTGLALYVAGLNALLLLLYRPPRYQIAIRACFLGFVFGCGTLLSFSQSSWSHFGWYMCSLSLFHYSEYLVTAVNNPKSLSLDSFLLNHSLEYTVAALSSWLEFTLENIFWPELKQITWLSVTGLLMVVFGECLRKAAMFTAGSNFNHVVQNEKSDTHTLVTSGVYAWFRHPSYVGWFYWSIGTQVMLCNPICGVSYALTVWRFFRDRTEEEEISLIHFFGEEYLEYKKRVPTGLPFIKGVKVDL

Structure (SMILES): COC(=O)CCSC/C=C(\C)CCn1cc(CCc2ccc(-c3cccc(C#N)c3)cc2)nn1 [Compound 10t]
- potency relative to 10u (Icmt): approximately twice as potent

Structure (SMILES): COC(=O)CCSC/C=C(\C)CCn1cc(CCc2ccc(-c3ccc(F)cc3)cc2)nn1 [Compound 10s]
- potency relative to 10u (Icmt): approximately twice as potent

Structure (SMILES): COC(=O)CCSC/C=C(\C)CCn1cc(COc2ccc(-c3ccccc3)cc2)nn1 [Compound 10q]
- Icmt inhibition (in words) (Icmt): detrimental to inhibition

Structure (SMILES): COC(=O)CCSC/C=C(\C)CCn1cc(CCc2cccc(-c3ccccc3)c2)nn1 [Compound 10o]
- effect on viability in MEF Icmt^−/− cells (in words) (MEF Icmt^−/− cells): did not affect viability
- IC50 (MEF Icmt^−/− cells): > 100 µM
- potency relative to 10n (times less potent) (Icmt; ratio of Icmt IC50): ~30

Structure (SMILES): CC(C)=CCC/C(C)=C/CC/C(C)=C/CSc1ccccc1C(=O)O [FTS, S-farnesylthiosalicylic acid, reference compound]
- activity in MEF Icmt^+/+ versus Icmt^−/− cells (in words) (MEF Icmt^+/+ cells): equivalent activity in both cell lines

Structure (SMILES): C/C(=C\CSCCC(=O)O)CCn1cc(CCOC2CCCCO2)nn1 (stereo not drawn) [Compound 11m]
- Icmt inhibition (in words) (Icmt): poor Icmt inhibition

Structure (SMILES): COC(=O)CCSC/C=C(\C)CCn1cc(CCc2ccccc2-c2ccccc2)nn1 [Compound 10p]
- Icmt inhibition (in words) (Icmt): further reduced inhibitory activity

Structure (SMILES): COC(=O)CCSC/C=C(\C)CCn1cc(CCc2ccc(-c3ccccc3)cc2)nn1 [Compound 10n]
- IC50 (MEF Icmt^−/− cells): > 100 µM
- activity in MEF Icmt^+/+ versus Icmt^−/− cells (in words) (MEF Icmt^+/+ cells): selectively cytotoxic
- GFP-K-Ras membrane localization [1]: decrease in normal membrane localization; also recorded: capable of inducing K-Ras mislocalization
- Ki (Icmt): 0.4 µM
- mode of Icmt inhibition (Icmt): competitive inhibitor
- ligand efficiency (in words) (Icmt; compared with POP-3MB): significantly improved ligand efficiency
- Icmt inhibition (in words) (Icmt): more potent than the corresponding carboxylate, 11n

Structure (SMILES): COC(=O)CCSC/C=C(\C)CCn1cc(-c2cccc3ccccc23)nn1 [Compound 10g]
- effect on viability in MEF Icmt^−/− cells (in words) (MEF Icmt^−/− cells): did not affect viability
- IC50 (MEF Icmt^−/− cells): > 100 µM
